In ChEMBL document CHEMBL1153955, “Indolylarylsulfones bearing natural and unnatural amino acids. Discovery of potent inhibitors of HIV-1 non-nucleoside wild type and resistant mutant strains reverse transcriptase and coxsackie B4 virus” (J Med Chem, 2009) one finds IC50 data, which are given here for two compounds.

Type in all cases: functional, organism-based
Holding throughout (conditions): Human immunodeficiency virus 1, CCRF-CEM

The subject of assay [1] is Human immunodeficiency virus 1. The assay can be described thus: Antiviral activity against HIV1 with reverse transcriptase L100I mutation in human CEM cells assessed as protection against virus-induced cytopathicity. The procedure, abridged:
(§1)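 CEM cells (~3 × 10⁵ cells/mL) were infected with ~100 CCID₅₀ virus per mL and seeded with serial compound dilutions. After 4 days at 37 °C, syncytium (giant cell) formation was scored microscopically. EC₅₀ is the concentration giving 50% protection against virus cytopathicity.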
In general terms: Protection from cytopathic effect is a common read-out in antiviral testing.

Assay [2] concerns Human immunodeficiency virus 1. Nature of the assay: Antiviral activity against HIV1 with reverse transcriptase K103N mutation in human CEM cells assessed as protection against virus-induced cytopathicity. The procedure, abridged:
as §1

Assay [3] has as its system Human immunodeficiency virus 1. Nature of the assay: Antiviral activity against HIV1 with reverse transcriptase Y181C mutation in human CEM cells assessed as protection against virus-induced cytopathicity. In short, it runs like this: as §1
Assay [4] concerns Human immunodeficiency virus 1. The assay can be described thus: Antiviral activity against HIV1 with reverse transcriptase Y181I mutation in human CEM cells assessed as protection against virus-induced cytopathicity. The procedure, abridged: as §1
Assay [5] has as its system Human immunodeficiency virus 1. The assay can be described thus: Antiviral activity against HIV1 with reverse transcriptase Y188L mutation in human CEM cells assessed as protection against virus-induced cytopathicity. The procedure, abridged:
as §1

`Cc1ccnc2c1NC(=O)c1cccnc1N2C1CC1` [NEVIRAPINE]: the concentration for half-maximal inhibition (IC50) (in general, the point on the concentration scale where inhibition reaches its midpoint) was 60 nM in assay [1]; 2900 nM in assay [2]; 11000 nM in assay [3]; > 10000 nM in assay [4]; > 10000 nM in assay [5].
`O=C1Nc2ccc(Cl)cc2[C@@](C#CC2CC2)(C(F)(F)F)O1` [EFAVIRENZ]: the IC50 amounted to 22 nM in assay [1]; 130 nM in assay [2]; 160 nM in assay [3]; 12 nM in assay [4]; 760 nM in assay [5].
